test system: not listed separately; assay: Concentration that inhibits binding of [3H]ouabain against Digitalis receptor in dog heart microsomes; Not active at a concentration > 100 uM; design: species or system Canis lupus familiaris, Microsome; call rule not given here

In the case of `C[C@@H]1O[C@@H](O[C@H]2CC[C@@]3(C)[C@H](CC[C@@H]4[C@@H]3CC[C@]3(C)[C@@H]5CC[C@]43OC(=O)C5)C2)[C@H](O)[C@H](O)[C@H]1O`, the IC50 is reported as “Not Active”.

biological target: Sodium/potassium-transporting ATPase subunit alpha-1 (Canis lupus familiaris, UniProt P50997); assay: Inhibition of [3H]ouabain binding to Digitalis receptor in dog heart microsomes
Method in brief: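 Radioligand competition assay in dog heart muscle microsomes (membrane preparation), measuring [³H]ouabain binding with the test steroids present. Steroids were added in ethanol.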

Point of comparison: `CC1OC(O[C@H]2CC[C@@]3(C)[C@H](CC[C@@H]4[C@@H]3CC[C@]3(C)[C@@H](CCN)CC[C@]43O)C2)C(O)C(O)C1O` (some centres not stated), IC50 1890 nM. Against it:
- C[C@@H]1O[C@@H](O[C@H]2CC[C@@]3(C)[C@H](CC[C@@H]4[C@@H]3CC[C@]3(C)[C@@H](C(O)CN)CC[C@]43O)C2)[C@H](O)[C@H](O)[C@H]1O (some centres not stated) — 1.7-fold higher, 3220 nM
- C[C@@H]1O[C@@H](O[C@H]2CC[C@@]3(C)[C@H](CC[C@@H]4[C@@H]3CC[C@]3(C)[C@H](C(O)C[N+](=O)[O-])CC[C@]43O)C2)[C@H](O)[C@H](O)[C@H]1O (some centres not stated) — 2.5-fold higher, 4730 nM
- C[C@@H]1O[C@@H](O[C@H]2CC[C@@]3(C)[C@H](CC[C@@H]4[C@@H]3CC[C@]3(C)[C@@H](CCO)CC[C@]43O)C2)[C@H](O)[C@H](O)[C@H]1O — 2.9-fold lower, 660 nM
- C[C@@H]1O[C@@H](O[C@H]2CC[C@@]3(C)[C@H](CC[C@@H]4[C@@H]3CC[C@]3(C)[C@@H](CC[N+](=O)[O-])CC[C@]43O)C2)[C@H](O)[C@H](O)[C@H]1O — 42-fold lower, 45.5 nM
- COC(C[N+](=O)[O-])[C@H]1CC[C@]2(O)[C@@H]3CC[C@@H]4C[C@@H](O[C@@H]5O[C@@H](C)[C@H](O)[C@@H](O)[C@H]5O)CC[C@]4(C)[C@H]3CC[C@]12C (some centres not stated) — 63-fold lower, 30 nM
- C[C@@H]1O[C@@H](O[C@H]2CC[C@@]3(C)[C@H](CC[C@@H]4[C@@H]3CC[C@]3(C)[C@@H](/C=C/[N+](=O)[O-])CC[C@]43O)C2)[C@H](O)[C@H](O)[C@H]1O — 230-fold lower, 8.3 nM
- C[C@@H]1O[C@@H](O[C@H]2CC[C@@]3(C)[C@H](CC[C@@H]4[C@@H]3CC[C@]3(C)[C@@H](/C=C/C(=O)O)CC[C@]43O)C2)[C@H](O)[C@H](O)[C@H]1O — 150-fold lower, 13 nM
- C[C@@H]1O[C@@H](O[C@H]2CC[C@@]3(C)[C@H](CC[C@@H]4[C@@H]3CC[C@]3(C)[C@@H]5CC[C@]43OC5)C2)[C@H](O)[C@H](O)[C@H]1O — within 1.5-fold, 2200 nM
- C[C@@H]1O[C@@H](O[C@H]2CC[C@@]3(C)[C@H](CC[C@@H]4[C@@H]3CC[C@]3(C)[C@@H](CCC(=O)O)CC[C@]43O)C2)[C@H](O)[C@H](O)[C@H]1O — 8.2-fold lower, 230 nM
- C[C@H]1O[C@@H](O[C@H]2[C@@H](O)C[C@H](O[C@H]3[C@@H](O)C[C@H](O[C@H]4CC[C@@]5(C)[C@H](CC[C@@H]6[C@@H]5CC[C@]5(C)[C@@H](C7=CC(=O)OC7)CC[C@]65O)C4)O[C@@H]3C)O[C@@H]2C)C[C@H](O)[C@@H]1O [DIGITOXIN] — 240-fold lower, 8 nM

Source: ChEMBL document CHEMBL1130024, “Synthesis and structure-activity relationships of 17beta-substituted 14beta-hydroxysteroid 3-(alpha-L-rhamnopyranoside)s: steroids that bind to the digitalis receptor” (J Med Chem, 1997)
